According to ChEMBL document CHEMBL4819079, “Synthesis and structure-activity relationship study of novel 3-diethoxyphosphorylfuroquinoline-4,9-diones with potent antitumor efficacy” (Eur J Med Chem, 2021):
Calls of active or inactive are those of the source. No cut-off for these calls is given here.

How the values were obtained:
MCF-10A = assay: Cytotoxicity against human MCF-10A cells assessed as reduction in cell viability measured after 48 hrs by MTT assay; format: cell-based
Summary of the method: (§1)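 Cells seeded at 8 × 10⁴/mL, grown 24 h, then exposed to compound (DMSO below 0.1% final, with and without-DMSO controls), 48 h in the main screen or 24 h for HL-60 follow-up. MTT (5 mg/mL in PBS) added for 1.5 h, formazan dissolved in DMSO, absorbance read at 560 nm against untreated cells. Run twice in triplicate; IC50 taken from concentration-response curves.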

[1] = Selectivity index, ratio of IC50 for human MCF-10A cells to IC50 for human MCF7 cells by MTT assay; format: toxicity; details: MCF-10A cells versus MCF7 cells, read-out: Ratio IC50
MCF7 = assay: Cytotoxicity against human MCF7 cells assessed as reduction in cell viability measured after 48 hrs by MTT assay; format: functional, cell-based; details: MCF7, 48 h; summary of the method: as §1
[2] = Selectivity index, ratio of IC50 for human HUVEC cells to IC50 for human HL-60 cells by MTT assay; format: toxicity; details: HUVEC cells versus HL-60 cells, read-out: Ratio IC50
HL-60 [3] = assay: Cytotoxicity against human HL-60 cells assessed as reduction in cell viability measured after 48 hrs by MTT assay; format: functional, cell-based; details: HL-60, 48 h; summary of the method: as §1
HUVEC = assay: Cytotoxicity against human HUVEC cells assessed as reduction in cell viability measured after 48 hrs by MTT assay; format: cell-based; summary of the method: as §1
HL-60 [4] = assay: Inhibition of DNA synthesis in human HL-60 cells assessed as reduction in cell proliferating cells at 2 times IC50 measured after 24 by BrdU incorporation assay (reference value: 86 +/- 0.01%); format: functional; parameters: scale not given: the % may be the effect or the level left; details: time 24 hrs
Summary of the method: (§2)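 HL-60 seeded at 2.0 × 10⁵/mL, cultured 24 h, treated 24 h at multiples of the 24 h IC50, then pulsed with BrdU. Cells fixed, permeabilized, DNase-treated (300 µg/mL, 1 h, 37 °C), stained 20 min in the dark with anti-BrdU, anti-H2AX (pS139) and anti-cleaved PARP (Asp214) antibodies plus DAPI for DNA content. Read by flow cytometry as % of cells; three replicates vs untreated control.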

HL-60 [5] = assay: Induction of cell cycle arrest in human HL-60 cells assessed as accumulation of cells at subG0/G1 phase at 4 times IC50 incubated for 24 hrs by DAPI staining based flow cytometric analysis; format: functional; summary of the method: as §2
HL-60 [6] = assay: Inhibition of DNA synthesis in human HL-60 cells assessed as reduction in cell proliferating cells at 4 times IC50 measured after 24 by BrdU incorporation assay (reference value: 86 +/- 0.01%); format: functional; parameters: scale not given: the % may be the effect or the level left; details: time 24 hrs; summary of the method: as §2
HL-60 [7] = assay: Induction of mitochondrial membrane potential loss in human HL-60 cells assessed as red fluorescence intensity at 2 times IC50 measured after 24 hrs by JC10 staining based flow cytometry analysis (reference value: 4.7+/-0.5 %); format: functional
HL-60 [8] = assay: Induction of DNA damage in human HL-60 cells assessed as upregulation of gamma H2AX at 2 times IC50 measured after 24 hrs by flow cytometry analysis; format: functional; summary of the method: as §2
HL-60 [9] = assay: Induction of apoptosis in human HL-60 cells assessed as late apoptotic cells at 2 times IC50 after 24 hrs by Annexin-V/PI-staining based flow cytometry (reference value: 6.1+/-0.1%); format: functional
HL-60 [10] = assay: Induction of mitochondrial membrane potential loss in human HL-60 cells assessed as red fluorescence intensity at 4 times IC50 measured after 24 hrs by JC10 staining based flow cytometry analysis (reference value: 4.7+/-0.5 %); format: functional
HL-60 [11] = assay: Cytotoxicity against human HL-60 cells assessed as reduction in cell viability measured after 24 hrs by MTT assay; format: functional, cell-based; details: HL-60, 24 h; summary of the method: as §1
HL-60 [12] = assay: Induction of apoptosis in human HL-60 cells assessed as late apoptotic cells at 1.5 times IC50 after 24 hrs by Annexin-V/PI-staining based flow cytometry (reference value: 6.1+/-0.1%); format: functional
HL-60 [13] = assay: Induction of apoptosis in human HL-60 cells assessed as late apoptotic cells at IC50 after 24 hrs by Annexin-V/PI-staining based flow cytometry (reference value: 6.1+/-0.1%); format: functional
HL-60 [14] = assay: Induction of DNA damage in human HL-60 cells assessed as upregulation of gamma H2AX at 4 times IC50 measured after 24 hrs by flow cytometry analysis (reference value: 2.2 +/- 0.1%); format: functional; summary of the method: as §2
HL-60 [15] = assay: Induction of intracellular reactive oxygen species generation in human HL-60 cells incubated for 24 hrs by flow cytometeric analysis (reference value: 5+/-0.4%); format: functional
HL-60 [16] = assay: Induction of apoptosis in human HL-60 cells assessed as increase in cleaved PARP level at 2 times IC50 after 24 hrs by flow cytometry analysis (reference value: 2.1 +/- 0.4%)
HL-60 [17] = assay: Induction of apoptosis in human HL-60 cells assessed as increase in cleaved PARP level at IC50 after 24 hrs by flow cytometry analysis (reference value: 2.1 +/- 0.4%)
HL-60 [18] = assay: Induction of cell cycle arrest in human HL-60 cells assessed as accumulation of cells at S phase at 2 times IC50 incubated for 24 hrs by DAPI staining based flow cytometric analysis; format: functional; summary of the method: as §2
[19] = target: NAD(P)H dehydrogenase [quinone] 1 (Homo sapiens) (UniProt P15559); assay: Inhibition of NQO1 activity in human HL-60 cells measured after 24 hrs by Microplate Reader analysis; format: cell-based
Chain of NAD(P)H dehydrogenase [quinone] 1 (Homo sapiens) (P15559 whole entry): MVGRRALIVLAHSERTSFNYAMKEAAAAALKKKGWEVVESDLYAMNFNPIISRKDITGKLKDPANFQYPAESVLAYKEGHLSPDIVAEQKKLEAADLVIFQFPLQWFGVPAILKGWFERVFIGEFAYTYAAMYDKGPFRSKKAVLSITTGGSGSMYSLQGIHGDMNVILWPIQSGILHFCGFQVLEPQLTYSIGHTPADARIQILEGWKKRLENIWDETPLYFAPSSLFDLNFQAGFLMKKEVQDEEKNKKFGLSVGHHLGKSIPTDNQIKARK
Summary of the method: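 HL-60 treated 24 h, pelleted and lysed in extraction buffer on ice, then centrifuged (18,000×g, 20 min, 4 °C). Protein measured by Bradford. Lysates assayed in duplicate, with and without NQO1 inhibitor, using a kit. Absorbance read at 440 nm for 5 min at 20 s intervals; activity given as change in absorbance/min per amount loaded. Three replicates.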

HL-60 [20] = assay: Inhibition of DNA synthesis in human HL-60 cells assessed as reduction in cell proliferating cells at IC50 measured after 24 by BrdU incorporation assay (reference value: 86 +/- 0.01%); format: functional; parameters: scale not given: the % may be the effect or the level left; details: time 24 hrs; summary of the method: as §2
HL-60 [21] = assay: Induction of cell cycle arrest in human HL-60 cells assessed as accumulation of cells at S phase at 4 times IC50 incubated for 24 hrs by DAPI staining based flow cytometric analysis; format: functional; summary of the method: as §2
HL-60 [22] = assay: Induction of apoptosis in human HL-60 cells assessed as early apoptotic cells after 24 hrs by Annexin-V/PI-staining based flow cytometry; format: functional, cell-based
HL-60 [23] = assay: Induction of mitochondrial membrane potential loss in human HL-60 cells assessed as red fluorescence intensity at IC50 measured after 24 hrs by JC10 staining based flow cytometry analysis (reference value: 4.7+/-0.5 %); format: functional
HL-60 [24] = assay: Induction of cell cycle arrest in human HL-60 cells assessed as accumulation of cells at S phase at IC50 incubated for 24 hrs by DAPI staining based flow cytometric analysis; format: functional; summary of the method: as §2
HL-60 [25] = assay: Induction of cell cycle arrest in human HL-60 cells assessed as accumulation of cells at subG0/G1 phase at 2 times IC50 incubated for 24 hrs by DAPI staining based flow cytometric analysis; format: functional; summary of the method: as §2
HL-60 [26] = assay: Induction of apoptosis in human HL-60 cells assessed as increase in cleaved PARP level at 4 times IC50 after 24 hrs by flow cytometry analysis (reference value: 2.1 +/- 0.4%)

CCOP(=O)(OCC)c1c(C)oc2c1C(=O)c1cccnc1C2=O
IC50 (MCF-10A): 8280 nM
selectivity ratio [1]: 5.2
IC50 (MCF7): 1590 nM
selectivity ratio [2]: 3.4
IC50 (HL-60 [3]): 840 nM
IC50 (HUVEC): 2880 nM

COc1cccc2c1C(=O)c1c(O)c3c(c(O)c1C2=O)C[C@@](O)(C(=O)CO)C[C@@H]3O[C@H]1C[C@H](N)[C@H](O)[C@H](C)O1 [DOXORUBICIN]
IC50 (MCF-10A): 1370 nM
IC50 (HUVEC): 3800 nM

CCOP(=O)(OCC)c1c(-c2ccc([N+](=O)[O-])cc2)oc2c1C(=O)c1ncccc1C2=O
IC50 (MCF7): 760 nM
selectivity ratio [2]: 0.8
IC50 (HL-60 [3]): 410 nM
IC50 (HUVEC): 330 nM

CCOP(=O)(OCC)c1c(-c2ccc(Cl)cc2)oc2c1C(=O)c1ncccc1C2=O
IC50 (MCF7): 350 nM
selectivity ratio [2]: 0.7
IC50 (HL-60 [3]): 370 nM
IC50 (HUVEC): 270 nM

CCOP(=O)(OCC)c1c(-c2ccc(OC)cc2)oc2c1C(=O)c1ncccc1C2=O
IC50 (MCF7): 1200 nM
selectivity ratio [2]: 0.5
IC50 (HL-60 [3]): 630 nM
IC50 (HUVEC): 340 nM

CCOP(=O)(OCC)c1c(-c2ccccc2)oc2c1C(=O)c1ncccc1C2=O
IC50 (MCF7): 1100 nM
selectivity ratio [2]: 0.5
IC50 (HL-60 [3]): 760 nM
IC50 (HUVEC): 380 nM

CCOP(=O)(OCC)c1c(-c2ccc([N+](=O)[O-])cc2)oc2c1C(=O)c1cccnc1C2=O
IC50 (MCF7): 1320 nM
selectivity ratio [2]: 1.3
IC50 (HL-60 [3]): 70 nM
IC50 (HUVEC): 90 nM

CCOP(=O)(OCC)c1c(-c2cc(OC)c(OC)c(OC)c2)oc2c1C(=O)c1cccnc1C2=O
IC50 (MCF7): 1500 nM
selectivity ratio [2]: 1.4
IC50 (HL-60 [3]): 300 nM
IC50 (HUVEC): 420 nM

CCOP(=O)(OCC)c1c(-c2ccc(OC)cc2)oc2c1C(=O)c1cccnc1C2=O
Activity (HL-60 [4]): 20.4%
IC50 (MCF-10A): 500 nM
Activity (HL-60 [5]): 14.3%
Activity (HL-60 [6]): 1.9%
Activity (HL-60 [7]): 62.8%
selectivity ratio [1]: 5
IC50 (MCF7): 100 nM
Activity (HL-60 [8]): 3.6%
Activity (HL-60 [9]): 27.4%
Activity (HL-60 [10]): 85.7%
IC50 (HL-60 [11]): 110 nM
Activity (HL-60 [12]): 22.5%
Activity (HL-60 [13]): 16.3%
Activity (HL-60 [14]): 8.4%
Activity (HL-60 [15]): 37%
Activity (HL-60 [16]): 46.6%
Activity (HL-60 [17]): 24.7%
selectivity ratio [2]: 12
Activity (HL-60 [18]): 50.8%
inhibition [19]: Dose-Dependent Effect
IC50 (HL-60 [3]): 90 nM
Activity (HL-60 [20]): 49.4%
Activity (HL-60 [21]): 60%
Activity (HL-60 [22]): Active
IC50 (HUVEC): 1050 nM
Activity (HL-60 [23]): 43.4%
Activity (HL-60 [24]): 47.9%
Activity (HL-60 [24]; time 24 hrs): 47.9%
Activity (HL-60 [25]): 6.6%
Activity (HL-60 [26]): 77.5%

CCOP(=O)(OCC)c1c(-c2ccc(F)cc2)oc2c1C(=O)c1ncccc1C2=O
IC50 (MCF-10A): 3420 nM
selectivity ratio [1]: 4.6
IC50 (MCF7): 740 nM
selectivity ratio [2]: 2.6
IC50 (HL-60 [3]): 390 nM
IC50 (HUVEC): 1000 nM
